Screening results from PubChem BioAssay.
L major viab: Leishmania major promastigote growth inhibition | AID 1063 | actives 9% (n = 200,000) | Leishmania major promastigotes, resazurin fluorescence viability | inhibition, % at 10 µM; in the data active = inhibition above about 50%;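 also: promastigotes grown with compound for 44 hours at 28 °C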
Dynein cargo inh: dynein cargo transport inhibition; z-score, hits read low; 3617.4 mouse cells, GR-EGFP nuclear translocation imaging; test concentration mostly 20 µM; stimulated with dexamethasone, 1 µM; active compounds read low; actives 0.47% (n = 220,000); AID 1381;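 active = plate z-score of nuclear minus cytoplasmic receptor signal below a set negative limit, without overly bright fluorescence or cell loss, cut at about -3.5 in these data, passing the limit was not always enough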;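 also: z-score of nuclear minus cytoplasmic ring GR-EGFP intensity difference per well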
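Schedule: 48 h induction, then 1 h compound, then 30 min agonist, 37 °C. Buffer or medium: tetracycline-free induction medium containing charcoal-stripped FBS. Reagent: 1.0 µM final dexamethasone stimulus. Evaluation: nuclear versus cytoplasmic GR-EGFP signal, averaged per well. Signal: high-content fluorescence imaging after fixation.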
MT stabilize HCS: microtubule stabilization, imaging screen; HeLa tubulin immunostaining HCS, 24 h; share of cells brighter than vehicle mean+2SD; % tubulin-high responders, % at 10 µM; actives 0.83% (n = 200,000);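 active = plate Z-score above 3 for both tubulin-high and condensed-nucleus cell shares, with cell loss under 80%, at 10 µM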;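 also: anti alpha tubulin signal scored within the nucleus-defined area of each cell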
CHOP inh: CHOP inhibition in unfolded protein response; inhibition, % at 10 µM; CHO-K1 CHOP-promoter luciferase, tunicamycin-induced, 15-18 h; AID 2732; actives 3.8% (n = 220,000);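 active = compounds that reduced the stress-induced luciferase reporter signal by more than about 70% of percent inhibition, limit read from the data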;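 also: 0% = tunicamycin plus vehicle and 100% = wells without tunicamycin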
Autophagy HCS: alters autophagy in cells; MEF GFP-LC3 puncta imaging; test concentration mostly 10 µM; calls only at 10 µM (by protocol); actives 0.98% (n = 190,000); AID 463193;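 active = percentage of spot-positive cells more than 3 SD above its plate mean, without a fluorescence outlier flag or 80% toxicity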;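 also: spot-positive cell cutoff set from DMSO-treated cells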
b-catenin transl: alters nuclear translocation of beta-catenin in HeLa cells. immunofluorescence imaging. nuclear translocation activity, % at 5 µM. actives 0.3% (n = 190,000). AID 1665;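 active = nuclear translocation activity above 50% at 5 µM, with a well cell count of 50 or more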;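 also: per-cell ratio of nuclear to cytoplasmic median beta-catenin stain intensity; plate controls were DMSO negative control for no effect and GSK-3 inhibitor IX positive control for full effect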
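Assay system: human HeLa cells, native beta-catenin; doses: 5 µM primary, 0.02–20 µM confirmation; incubation: compound treatment 24 h, 37°C, 5% CO2; technique: fluorescence imaging of beta-catenin antibody stain plus DAPI; measure: % activation, nuclear-to-cytoplasmic median beta-catenin signal ratio per cell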
Numbers without * were called inactive; i = inactive; nt = no result shown. Most compounds without a hit are left out; they make up all but 12% or so of the library.

SMILES	L major viab	Dynein cargo inh	MT stabilize HCS	CHOP inh	Autophagy HCS	b-catenin transl
COc1ccc2c(c1)[C@@]13CCCC[C@H]1[C@@H](C2)NCC3	nt	nt	nt	-7	nt	nt
CCCCC1(CCCC)C(=O)NC(=Nc2cccc(C)c2)NC1=O	26	1.2	4	80*	i	1
CCn1c(P(C)(=O)O)nc2ccccc21	-4	0.05	7	-6	i	1
CCOC(=O)C1=C(N)Oc2cc(C)oc(=O)c2C12C(=O)N1c3c(cc(OC)cc32)C(C)=CC1(C)C (stereo unspecified)	-1	1.2	6	76*	i	nt
CCOC(=O)N(CC)c1ccc(C(O)(C(=O)OCC)C(F)(F)F)cc1 (stereo unspecified)	98*	0.44	3	21	i	-7
Cn1c(O)c(C=NC2CCCCCC2)c(=O)[nH]c1=S	9	-0.41	6	-16	i	1
CC12CCC3C(CCC4=C(O)C(=O)CCC43C)C1CCC2=O (stereo unspecified)	nt	nt	nt	-21	nt	nt
CN1CCc2nc(SCc3ccccc3Br)c(C#N)cc2C1	65*	1.1	4	42	i	5
NS(=O)(=O)c1ccc(N=Cc2c(O)n(-c3ccccc3)c(=O)[nH]c2=O)cc1	-4	0.44	3	-4	i	-7
O=C(Nc1nc(-c2ccccc2)c(-c2ccccc2)s1)c1ccc(S(=O)(=O)N(CCCl)CCCl)cc1	74*	-0.99	3	-4	i	1
CCC(C)N1C(=O)NC(=O)C2(Cc3c(ccc4ccccc34)N(C)C2)C1=O (stereo unspecified)	22	0.66	4	76*	i	-4
COc1ccc(CCNC2CCCCC2)cc1OC	1	-1	5	1	i	2
O=C(c1ccc(C(F)(F)F)cc1)C1CCCN(Cc2ccncc2)C1 (stereo unspecified)	89*	-1.2	2	58	i	1
CN(Cc1c[nH]c2ccccc12)C1CCCCC1	70*	0.99	2	-124	i	0
OC(Cc1ccccc1)(c1ccccc1)C1CN2CCC1CC2 (stereo unspecified)	92*	-0.51	2	42	i	nt
CCCCCCn1c(N)c(C(=O)NCCN2CCOCC2)c2nc3ccccc3nc21	0	-0.3	3	86*	i	0
CCCCCn1c(N)c(C(=O)NCc2cccs2)c2nc3ccccc3nc21	8	-0.22	3	68	i	1
CCOC(=O)C1=C(N)OC2=C(C(=O)CCC2)C12C(=O)Nc1ccccc12 (stereo unspecified)	2	-1.5	4	6	i	-3
O=c1[nH]c(=O)n(-c2ccccc2)c(O)c1/C=C1/C(c2ccccc2)=Nc2ccccc21	79*	0.51	31*	-22	i	80*
CN1C(=O)N(C)C(=O)C2(Cc3c(nc4ccccn4c3=O)N3CCc4ccccc4C32)C1=O (stereo unspecified)	70*	1.1	2	17	i	-2
CN1CCC2(CC1)NC(=O)c1ccccc1N2	nt	-0.11	nt	5	nt	-1
C=C(COC(C)=O)CC1CC(O)[C@]2(C)OC3CC4OC5C[C@]6(C)O[C@]7(C)CCC8OC9C[C@]%10(C)OC%11C(C)=CC(=O)OC%11CC%10OC9C[C@@H](C)C8OC7CC6O[C@]5(C)C/C=C\C4OC3CC2O1 (stereo partly specified)	nt	0.88	nt	12	nt	4
CC12CNCC(C)(CNC1)C2O (stereo unspecified)	-4	0.31	4	88*	i	-1
Cc1cccc(OP(=O)(Oc2ccccc2)OC(c2ccccc2)C(F)(F)F)c1 (stereo unspecified)	19	-0.53	2	76*	i	-1
C[C@@H]1O[C@H](C[N+](C)(C)C)C[C@H]1O	nt	nt	nt	0	nt	nt
Cc1oc(-c2ccc(F)cc2F)nc1CN1C[C@@H]2C[C@@H](C1)c1cccc(=O)n1C2	-2	-0.67	2	23	i	0
